pIC50: −log10 of the molar value. Values after ≈ are worked out from the molar mass of the structure shown.
Tests used:
[1] = test system: BXPC-3; assay: Antiproliferative activity against human BxPC3 cells after 24 hrs by MTT assay; format: functional, cell-based; settings: BXPC-3, 24 h
[2] = test system: MCF7; assay: Antiproliferative activity against human MCF7 cells after 24 hrs by MTT assay; format: functional, cell-based; settings: MCF7, 24 h
[3] = test system: PC-3; assay: Antiproliferative activity against human PC3 cells after 24 hrs by MTT assay; format: functional, cell-based; settings: PC-3, 24 h
[4] = Solubility of the compound in water at pH 7.4 by HPLC method; format: physicochemical
Summary of the method: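 Aqueous solubility measured at pH 7.4, with samples quantified by HPLC.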

[5] = Half life in rat liver microsomes in presence of NADPH by HPLC method; format: ADME, microsome
Summary of the method: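 Compounds incubated with rat liver microsomes plus NADPH. Remaining compound quantified by HPLC at 0, 5, 10, 20, 30, 45, 60 and 90 min, and half-life calculated.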

[6] = test system: MCF7; assay: Cell cycle arrest in human MCF7 cells expressing scrambled siRNA assessed as accumulation at G0/G1 phase at 1 uM after 24 hrs by propidium iodide staining based flow cytometry (reference value: 49.28%); format: functional
[7] = test system: MCF7; assay: Cell cycle arrest in human MCF7 cells expressing scrambled siRNA assessed as accumulation at G2/M phase at 1 uM after 24 hrs by propidium iodide staining based flow cytometry (reference value: 19.6%); format: functional
[8] = test system: MCF7; assay: Cell cycle arrest in human MCF7 cells expressing scrambled siRNA assessed as accumulation at S phase at 1 uM after 24 hrs by propidium iodide staining based flow cytometry (reference value: 29.79%); format: functional
[9] = test system: MCF7; assay: Cell cycle arrest in human MCF7 cells expressing VDR siRNA assessed as accumulation at G0/G1 phase at 1 uM after 24 hrs by propidium iodide staining based flow cytometry (reference value: 49.17%); format: functional
[10] = test system: MCF7; assay: Cell cycle arrest in human MCF7 cells expressing VDR siRNA assessed as accumulation at G2/M phase at 1 uM after 24 hrs by propidium iodide staining based flow cytometry (reference value: 17.57%); format: functional
[11] = test system: MCF7; assay: Cell cycle arrest in human MCF7 cells expressing VDR siRNA assessed as accumulation at S phase at 1 uM after 24 hrs by propidium iodide staining based flow cytometry (reference value: 32%); format: functional
[12] = test system: MCF7; assay: Induction of apoptosis in human MCF7 cells expressing scrambled siRNA assessed as live cells at 1 uM after 24 hrs by Annexin-V-FITC/propidium iodide staining based flow cytometry (reference value: 97.93%); format: functional
[13] = test system: MCF7; assay: Induction of apoptosis in human MCF7 cells expressing scrambled siRNA assessed as early apoptotic cells at 1 uM after 24 hrs by Annexin-V-FITC/propidium iodide staining based flow cytometry (reference value: 0.93%); format: functional
[14] = test system: MCF7; assay: Induction of apoptosis in human MCF7 cells expressing scrambled siRNA assessed as late apoptotic cells at 1 uM after 24 hrs by Annexin-V-FITC/propidium iodide staining based flow cytometry (reference value: 0.98%); format: functional
[15] = test system: MCF7; assay: Induction of apoptosis in human MCF7 cells expressing scrambled siRNA assessed as necrotic cells at 1 uM after 24 hrs by Annexin-V-FITC/propidium iodide staining based flow cytometry (reference value: 0.16%); format: functional
[16] = test system: MCF7; assay: Induction of apoptosis in human MCF7 cells expressing VDR siRNA assessed as live cells at 1 uM after 24 hrs by Annexin-V-FITC/propidium iodide staining based flow cytometry (reference value: 98.35%); format: functional
[17] = test system: MCF7; assay: Induction of apoptosis in human MCF7 cells expressing VDR siRNA assessed as early apoptotic cells at 1 uM after 24 hrs by Annexin-V-FITC/propidium iodide staining based flow cytometry (reference value: 0.49%); format: functional
[18] = test system: MCF7; assay: Induction of apoptosis in human MCF7 cells expressing VDR siRNA assessed as late apoptotic cells at 1 uM after 24 hrs by Annexin-V-FITC/propidium iodide staining based flow cytometry (reference value: 1.01%); format: functional
[19] = test system: MCF7; assay: Induction of apoptosis in human MCF7 cells expressing VDR siRNA assessed as necrotic cells at 1 uM after 24 hrs by Annexin-V-FITC/propidium iodide staining based flow cytometry (reference value: 0.15%); format: functional

Structure (SMILES)	pIC50 [1]	pIC50 [2]	pIC50 [3]	other results
CCn1c(C(=O)N[C@H](CO)CCCO)ccc1C(CC)(CC)c1ccc(OCS(=O)(=O)c2ccccc2)c(C)c1	< 4.30	4.50	5.17	
CCn1c(C(=O)N[C@H](CCC(=O)O)C(=O)O)ccc1C(CC)(CC)c1ccc(OCS(=O)(=O)c2ccccc2)c(C)c1	< 4.30	< 4.30	< 4.30	
CCn1c(C(=O)NCCO)ccc1C(CC)(CC)c1ccc(OCS(=O)(=O)c2ccccc2)c(C)c1	4.70	4.81	4.75	
CCN(CC)CCNC(=O)c1cc(C(CC)(CC)c2ccc(OCS(C)(=O)=O)c(C)c2)cn1CC	4.52	4.79	4.44	
CCn1c(C(=O)N[C@H](C)CO)ccc1C(CC)(CC)c1ccc(OCS(=O)(=O)c2ccccc2)c(C)c1	5.00	4.97	5.11	
CCn1c(C(=O)N[C@@H](C(=O)O)C(C)C)ccc1C(CC)(CC)c1ccc(OCS(=O)(=O)c2ccccc2)c(C)c1	4.86	4.35	5.51	
CCn1c(C(=O)N[C@H](CO)C(C)C)ccc1C(CC)(CC)c1ccc(OCS(=O)(=O)c2ccccc2)c(C)c1	5.11	4.59	5.14	solubility [4]: 27.8 µg/mL (≈ 50.1 µM); half-life [5]: 46.3 min
CCn1c(C(=O)N[C@H](C)C(=O)O)ccc1C(CC)(CC)c1ccc(OCS(=O)(=O)c2ccccc2)c(C)c1	4.70	< 4.30	4.70	
CCn1c(C(=O)NCCC(=O)O)ccc1C(CC)(CC)c1ccc(OCS(=O)(=O)c2ccccc2)c(C)c1	< 4.30	< 4.30	4.84	
CCn1c(C(=O)N[C@@H](C)CO)ccc1C(CC)(CC)c1ccc(OCS(=O)(=O)c2ccccc2)c(C)c1	4.82	4.97	5.02	solubility [4]: 35.7 µg/mL (≈ 67.8 µM); half-life [5]: 43.8 min
CCn1c(C(=O)N[C@@H](CCC(=O)O)C(=O)O)ccc1C(CC)(CC)c1ccc(OCS(=O)(=O)c2ccccc2)c(C)c1	< 4.30	< 4.30	< 4.30	
CCN(CC)CCNC(=O)c1cc(C(CC)(CC)c2ccc(OCSc3ccccc3)c(C)c2)cn1CC	5.27	5.33	5.58	Activity [6]: 55.79%; Activity [7]: 11.15%; Activity [8]: 31.75%; Activity [9]: 50.29%; Activity [10]: 17.3%; Activity [11]: 30.97%; Activity [12]: 94.44%; Activity [13]: 1.01%; Activity [14]: 3.65%; Activity [15]: 0.9%; Activity [16]: 97.14%; Activity [17]: 0.58%; Activity [18]: 1.91%; Activity [19]: 0.37%; solubility [4]: 0.6 µg/mL (≈ 1.12 µM); half-life [5]: 71.4 min
CCn1c(C(=O)N[C@@H](C)C(=O)OC)ccc1C(CC)(CC)c1ccc(OCS(=O)(=O)c2ccccc2)c(C)c1	4.75	4.36	< 4.30	
CCn1c(C(=O)N[C@H](C(=O)O)C(C)C)ccc1C(CC)(CC)c1ccc(OCS(=O)(=O)c2ccccc2)c(C)c1	4.79	4.61	5.44	
CCn1c(C(=O)N[C@H](CO)CCO)ccc1C(CC)(CC)c1ccc(OCS(=O)(=O)c2ccccc2)c(C)c1	4.80	4.54	4.92	
CCn1c(C(=O)N[C@@H](CO)CCCO)ccc1C(CC)(CC)c1ccc(OCS(=O)(=O)c2ccccc2)c(C)c1	4.78	4.53	4.87	
CCn1c(C(=O)NCCCO)ccc1C(CC)(CC)c1ccc(OCS(=O)(=O)c2ccccc2)c(C)c1	4.58	4.38	4.95	
CCn1c(C(=O)NCCN)ccc1C(CC)(CC)c1ccc(OCS(=O)(=O)c2ccccc2)c(C)c1	5.19	5.19	5.16	solubility [4]: 65 µg/mL (≈ 127 µM); half-life [5]: 34.9 min

Structure (SMILES)	pIC50 [1]	pIC50 [2]	pIC50 [3]	other results
CCn1c(C(=O)NC2(C(=O)O)CC2)ccc1C(CC)(CC)c1ccc(OCS(=O)(=O)c2ccccc2)c(C)c1	< 4.30	4.39	4.58	
CCN(CC)CCNC(=O)c1ccc(C(CC)(CC)c2ccc(OCSc3ccccc3)c(C)c2)n1CC	5.25	5.31	5.65	Activity [6]: 55.65%; Activity [7]: 11.15%; Activity [8]: 31.59%; Activity [9]: 51.65%; Activity [10]: 17.07%; Activity [11]: 30.12%; Activity [12]: 96.21%; Activity [13]: 0.59%; Activity [14]: 2.85%; Activity [15]: 0.35%; Activity [16]: 97.03%; Activity [17]: 0.71%; Activity [18]: 1.78%; Activity [19]: 0.47%; solubility [4]: 25.6 µg/mL (≈ 47.8 µM); half-life [5]: 53.7 min
CCN(CC)CCNC(=O)c1ccc(C(CC)(CC)c2ccc(OCS(=O)(=O)c3ccccc3)c(C)c2)n1CC	5.20	5.33	5.15	solubility [4]: 117 µg/mL (≈ 207 µM); half-life [5]: 62.4 min
CCn1c(C(=O)NC(C)(C)CO)ccc1C(CC)(CC)c1ccc(OCS(=O)(=O)c2ccccc2)c(C)c1	4.74	4.69	5.01	
CCn1c(C(=O)NCC(=O)O)ccc1C(CC)(CC)c1ccc(OCS(=O)(=O)c2ccccc2)c(C)c1	< 4.30	4.48	4.52	
CCn1c(C(=O)N[C@@H](CO)CCO)ccc1C(CC)(CC)c1ccc(OCS(=O)(=O)c2ccccc2)c(C)c1	< 4.30	4.56	4.85	
CCn1c(C(=O)NCC(=O)OC)ccc1C(CC)(CC)c1ccc(OCS(=O)(=O)c2ccccc2)c(C)c1	4.70	< 4.30	< 4.30	
CCn1c(C(=O)N[C@@H](C)C(=O)O)ccc1C(CC)(CC)c1ccc(OCS(=O)(=O)c2ccccc2)c(C)c1	4.68	4.45	4.77	
CCN(CC)CCNC(=O)c1ccc(C(CC)(CC)c2ccc(OCS(C)(=O)=O)c(C)c2)n1CC	4.47	4.83	4.33	
CCn1c(C(=O)NCCC(=O)OC)ccc1C(CC)(CC)c1ccc(OCS(=O)(=O)c2ccccc2)c(C)c1	< 4.30	< 4.30	4.39	
CCn1c(C(=O)N[C@@H](CC(=O)O)C(=O)O)ccc1C(CC)(CC)c1ccc(OCS(=O)(=O)c2ccccc2)c(C)c1	< 4.30	< 4.30	< 4.30	
CCn1c(C(=O)N[C@@H](CC(=O)OC)C(=O)OC)ccc1C(CC)(CC)c1ccc(OCS(=O)(=O)c2ccccc2)c(C)c1	< 4.30	< 4.30	5.19	
CCn1c(C(=O)NC2(CO)CC2)ccc1C(CC)(CC)c1ccc(OCS(=O)(=O)c2ccccc2)c(C)c1	4.34	4.54	5.45	
CCn1c(C(=O)NCCNC(=O)OC(C)(C)C)ccc1C(CC)(CC)c1ccc(OCS(=O)(=O)c2ccccc2)c(C)c1	< 4.30	< 4.30	< 4.30	
CCn1c(C(=O)N[C@H](CC(=O)O)C(=O)O)ccc1C(CC)(CC)c1ccc(OCS(=O)(=O)c2ccccc2)c(C)c1	< 4.30	< 4.30	< 4.30	
CCn1c(C(=O)N[C@H](C)C(=O)OC)ccc1C(CC)(CC)c1ccc(OCS(=O)(=O)c2ccccc2)c(C)c1	< 4.30	< 4.30	< 4.30	
CCn1c(C(=O)N[C@@H](CO)C(C)C)ccc1C(CC)(CC)c1ccc(OCS(=O)(=O)c2ccccc2)c(C)c1	4.88	4.73	4.97	
